Laboratory results taken from ChEMBL document CHEMBL3585302, “Synthesis and antibacterial activities of cadiolides A, B and C and analogues” (Bioorg Med Chem, 2015).
Activity calls are given as the source filed them. The calls are words filed in the database; no cut-off is given here.

Assays:
Bacillus cereus [1] = assay: Antibacterial activity against Bacillus cereus CECT 148 assessed as inhibition of microbial growth at 125 ug/ml incubated for 18 hrs by 2-fold microtiter broth dilution method; assay type: functional, organism-based
How it was run: (§1)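 Compounds in DMSO, ten 2-fold serial dilutions (125 down to 0.24 µg/mL tested). Bacteria at OD620 = 0.001 in Nutrient Broth mixed 1:1 with dilutions. Incubated overnight (18 h) at 28°C or 37°C according to strain. Growth read turbidimetrically at OD620. MIC is the lowest concentration giving complete growth inhibition. Triplicate runs. Tetracycline as reference.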

Staphylococcus aureus [2] = assay: Antibacterial activity against Staphylococcus aureus CECT 86 assessed as inhibition of microbial growth at 125 ug/ml incubated for 18 hrs by 2-fold microtiter broth dilution method; assay type: functional, organism-based; how it was run: as §1
Enterococcus faecalis [3] = assay: Antibacterial activity against Enterococcus faecalis CECT 481 assessed as inhibition of microbial growth at 125 ug/ml incubated for 18 hrs by 2-fold microtiter broth dilution method; assay type: functional, organism-based; how it was run: as §1
Salmonella typhi [4] = assay: Antibacterial activity against Salmonella typhi CECT 409 assessed as inhibition of microbial growth at 125 ug/ml incubated for 18 hrs by 2-fold microtiter broth dilution method; assay type: functional, organism-based; conditions: Salmonella enterica subsp. enterica serovar Typhi
How it was run: (§2)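 Compounds in DMSO, ten 2-fold serial dilutions (125 down to 0.24 µg/mL), mixed 1:1 with bacteria in Nutrient Broth at OD620 = 0.001. Incubated overnight (18 h) at 28 or 37 °C depending on strain. Growth read turbidimetrically at OD620; MIC is the lowest concentration completely inhibiting growth, per CLSI. Triplicate runs; tetracycline reference.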

Escherichia coli [5] = assay: Antibacterial activity against Escherichia coli CECT 405 assessed as inhibition of microbial growth at 125 ug/ml incubated for 18 hrs by 2-fold microtiter broth dilution method; assay type: functional, organism-based; how it was run: as §1
[6] = test system: Pectobacterium carotovorum; assay: Antibacterial activity against Erwinia carotovora CECT 225 assessed as inhibition of microbial growth at 125 ug/ml incubated for 18 hrs by 2-fold microtiter broth dilution method; assay type: functional, organism-based; how it was run: as §1
Bacillus subtilis [7] = assay: Antibacterial activity against Bacillus subtilis CECT 35 assessed as inhibition of microbial growth at 125 ug/ml incubated for 18 hrs by 2-fold microtiter broth dilution method; assay type: functional, organism-based; how it was run: as §1
Escherichia coli [8] = assay: Antibacterial activity against Escherichia coli CECT 100 assessed as inhibition of microbial growth at 125 ug/ml incubated for 18 hrs by 2-fold microtiter broth dilution method; assay type: functional, organism-based; how it was run: as §1
Bacillus cereus [9] = assay: Antibacterial activity against Bacillus cereus CECT 148 assessed as inhibition of microbial growth incubated for 18 hrs by 2-fold microtiter broth dilution method; assay type: functional, organism-based; conditions: CECT 148, 18 h; how it was run: as §1
Staphylococcus aureus [10] = assay: Antibacterial activity against Staphylococcus aureus CECT 86 assessed as inhibition of microbial growth incubated for 18 hrs by 2-fold microtiter broth dilution method; assay type: functional, organism-based; conditions: CECT 86, 18 h; how it was run: as §1
Enterococcus faecalis [11] = assay: Antibacterial activity against Enterococcus faecalis CECT 481 assessed as inhibition of microbial growth incubated for 18 hrs by 2-fold microtiter broth dilution method; assay type: functional, organism-based; conditions: CECT 481, 18 h; how it was run: as §1
Salmonella typhi [12] = assay: Antibacterial activity against Salmonella typhi CECT 409 assessed as inhibition of microbial growth incubated for 18 hrs by 2-fold microtiter broth dilution method; assay type: functional, organism-based, Salmonella enterica subsp. enterica serovar Typhi; conditions: Salmonella enterica, CECT 409, 18 h; how it was run: as §2
Escherichia coli [13] = assay: Antibacterial activity against Escherichia coli CECT 405 assessed as inhibition of microbial growth incubated for 18 hrs by 2-fold microtiter broth dilution method; assay type: functional, organism-based; conditions: CECT 405, 18 h; how it was run: as §1
[14] = test system: Pectobacterium carotovorum; assay: Antibacterial activity against Erwinia carotovora CECT 225 assessed as inhibition of microbial growth incubated for 18 hrs by 2-fold microtiter broth dilution method; assay type: functional, organism-based; conditions: CECT 225, 18 h; how it was run: as §1
Bacillus subtilis [15] = assay: Antibacterial activity against Bacillus subtilis CECT 35 assessed as inhibition of microbial growth incubated for 18 hrs by 2-fold microtiter broth dilution method; assay type: functional, organism-based; conditions: CECT 35, 18 h; how it was run: as §1
Escherichia coli [16] = assay: Antibacterial activity against Escherichia coli CECT 100 assessed as inhibition of microbial growth incubated for 18 hrs by 2-fold microtiter broth dilution method; assay type: functional, organism-based; conditions: CECT 100, 18 h; how it was run: as §1

Structure (SMILES)	growth inhibition (GI) (Bacillus cereus [1])	growth inhibition (GI) (Staphylococcus aureus [2])	growth inhibition (GI) (Enterococcus faecalis [3])	growth inhibition (GI) (Salmonella typhi [4])	growth inhibition (GI) (Escherichia coli [5])	growth inhibition (GI) [6]	growth inhibition (GI) (Bacillus subtilis [7])	growth inhibition (GI) (Escherichia coli [8])	MIC (Bacillus cereus [9]) [µg/mL]	MIC (Staphylococcus aureus [10]) [µg/mL]	MIC (Enterococcus faecalis [11]) [µg/mL]	MIC (Salmonella typhi [12]) [µg/mL]	MIC (Escherichia coli [13]) [µg/mL]	MIC [14] [µg/mL]	MIC (Bacillus subtilis [15]) [µg/mL]	MIC (Escherichia coli [16]) [µg/mL]
COc1c(Br)cc(C2=C(C(=O)c3ccc(O)c(Br)c3)C(=O)O/C2=C\c2cc(Br)c(O)c(Br)c2)cc1Br	inactive	inactive	inactive	inactive	inactive	inactive	inactive	inactive	–	–	–	–	–	–	–	–
O=C1O/C(=C\c2ccc(O)c(Br)c2)C(c2ccc(O)cc2)=C1C(=O)c1ccc(O)cc1	–	–	–	–	–	–	–	–	125	> 125	> 125	> 125	> 125	> 125	> 125	> 125
O=C1O/C(=C\c2ccc(O)c(Br)c2)C(c2ccc(O)c(Br)c2)=C1C(=O)c1cc(Br)c(O)c(Br)c1 [CADIOLIDE C]	–	–	–	–	–	–	–	–	3.9	3.9	3.9	3.9	3.9	125	125	> 125
COc1ccc(C2=C(C(=O)c3ccco3)C(=O)O/C2=C\c2ccc(O)cc2)cc1	inactive	inactive	inactive	inactive	inactive	inactive	inactive	inactive	–	–	–	–	–	–	–	–
O=C1O/C(=C\c2ccc(O)cc2)C(c2cc(Br)c(O)c(Br)c2)=C1C(=O)c1cc(Br)c(O)c(Br)c1	–	–	–	–	–	–	–	–	7.81	7.81	7.81	7.81	7.81	125	125	> 125
COc1ccc(C2=C(C(=O)c3ccco3)C(=O)O/C2=C\c2ccc(O)c(Br)c2)cc1Br	inactive	inactive	inactive	inactive	inactive	inactive	inactive	inactive	–	–	–	–	–	–	–	–
COc1c(Br)cc(C2=C(C(=O)c3ccc(O)cc3)C(=O)O/C2=C\c2cc(Br)c(O)c(Br)c2)cc1Br	inactive	inactive	inactive	inactive	inactive	inactive	inactive	inactive	–	–	–	–	–	–	–	–
COc1ccc(C2=C(C(=O)c3ccc(O)cc3)C(=O)O/C2=C\c2ccc(O)cc2)cc1	inactive	inactive	inactive	inactive	inactive	inactive	inactive	inactive	–	–	–	–	–	–	–	–
COc1ccc(C2=C(C(=O)c3ccc(O)cc3)C(=O)O/C2=C\c2ccc(O)c(Br)c2)cc1	inactive	inactive	inactive	inactive	inactive	inactive	inactive	inactive	–	–	–	–	–	–	–	–
COc1c(Br)cc(C2=C(C(=O)c3cc(Br)c(O)c(Br)c3)C(=O)O/C2=C\c2ccc(O)cc2)cc1Br	inactive	inactive	inactive	inactive	inactive	inactive	inactive	inactive	–	–	–	–	–	–	–	–
COc1ccc(C2=C(C(=O)c3ccc(O)c(Br)c3)C(=O)O/C2=C\c2ccc(O)c(Br)c2)cc1Br	inactive	inactive	inactive	inactive	inactive	inactive	inactive	inactive	–	–	–	–	–	–	–	–
COc1ccc(C2=C(C(=O)c3ccc(O)cc3)C(=O)O/C2=C\c2ccc(O)c(Br)c2)cc1Br	inactive	inactive	inactive	inactive	inactive	inactive	inactive	inactive	–	–	–	–	–	–	–	–
COc1ccc(C2=C(C(=O)c3ccc(O)c(Br)c3)C(=O)O/C2=C\c2cc(Br)c(O)c(Br)c2)cc1Br	inactive	inactive	inactive	inactive	inactive	inactive	inactive	inactive	–	–	–	–	–	–	–	–
O=C1O/C(=C\c2cc(Br)c(O)c(Br)c2)C(c2cc(Br)c(O)c(Br)c2)=C1C(=O)c1ccc(O)cc1	–	–	–	–	–	–	–	–	3.9	3.9	3.9	3.9	7.81	125	125	> 125
O=C1O/C(=C\c2cc(Br)c(O)c(Br)c2)C(c2cc(Br)c(O)c(Br)c2)=C1C(=O)c1cc(Br)c(O)c(Br)c1 [CADIOLIDE B]	–	–	–	–	–	–	–	–	7.81	7.81	7.81	15.6	7.81	> 125	> 125	> 125
O=C1O/C(=C\c2ccc(O)c(Br)c2)C(c2ccc(O)cc2)=C1C(=O)c1ccc(O)c(Br)c1	–	–	–	–	–	–	–	–	3.9	> 125	> 125	125	125	> 125	> 125	> 125
O=C1O/C(=C\c2cc(Br)c(O)c(Br)c2)C(c2ccc(O)cc2)=C1C(=O)c1cc(Br)c(O)c(Br)c1	–	–	–	–	–	–	–	–	15.6	15.6	15.6	15.6	15.6	125	125	> 125
O=C1O/C(=C\c2ccc(O)cc2)C(c2ccc(O)cc2)=C1C(=O)c1ccc(O)cc1	–	–	–	–	–	–	–	–	62.5	62.5	125	125	62.5	125	> 125	62.5
O=C1O/C(=C\c2cc(Br)c(O)c(Br)c2)C(c2cc(Br)c(O)c(Br)c2)=C1C(=O)c1ccc(O)c(Br)c1	–	–	–	–	–	–	–	–	3.9	3.9	3.9	3.9	1.95	125	125	> 125
O=C1O/C(=C\c2ccc(O)cc2)C(c2ccc(O)cc2)=C1C(=O)c1ccco1	–	–	–	–	–	–	–	–	15.6	15.6	31.2	15.6	31.2	> 125	> 125	31.2
O=C1O/C(=C\c2ccc(O)c(Br)c2)C(c2ccc(O)c(Br)c2)=C1C(=O)c1ccc(O)cc1	–	–	–	–	–	–	–	–	15.6	31.2	31.2	31.2	15.6	125	125	15.6
CN(C)[C@@H]1C(O)=C(C(N)=O)C(=O)[C@@]2(O)C(O)=C3C(=O)c4c(O)cccc4[C@@](C)(O)[C@H]3C[C@@H]12 [TETRACYCLINE]	–	–	–	–	–	–	–	–	3.9	0.24	0.48	7.81	7.81	3.9	0.97	3.9
O=C1O/C(=C\c2cc(Br)c(O)c(Br)c2)C(c2ccc(O)c(Br)c2)=C1C(=O)c1ccc(O)c(Br)c1	–	–	–	–	–	–	–	–	1.95	3.9	1.95	3.9	3.9	125	125	> 125
